Test results: PMC10262665 (Science (New York, N.Y.), 2023)
One block for each compound: values may come before it.

Key:
[1] = test system: H9c2 rat cardiomyoblasts; experiment: 13C-lactate metabolic tracing into pyruvate; format: cell-based
[2] = test system: H9c2 rat cardiomyoblasts; experiment: 13C-glucose metabolic tracing into lactate; format: cell-based; conditions: for labeling of lactate from 13C-glucose: BSA-conjugated palmitate vs BSA
[3] = target: LDHB (Homo sapiens, UniProt P07195); experiment: MIDAS protein-metabolite interaction screen; format: binding; conditions: significant PMI Q < 0.01
Outline: (§1)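 Purified protein is separated from a defined metabolite library by a semipermeable dialysis membrane that passes metabolites but not protein, then incubated to relative equilibrium. Protein is denatured and removed. Metabolites in both chambers are quantified by flow injection analysis–MS, with methods optimized for each pool. The between-chamber fold change is normalized and corrected for nonspecific interactions.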

[4] = target: T1, LDHA (Homo sapiens, UniProt P00338); experiment: MIDAS protein-metabolite interaction screen; format: binding; conditions: significant PMI Q < 0.01
Outline: as §1

[5] = target: T1, LDHA; experiment: LDH enzyme activity assay; format: biochemical; conditions: for IC50: LDHA enzyme activity, acyl-CoAs; for inhibition of LDHA enzyme activity: in vitro
Outline: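 LDH isoform activity measured in vitro with test metabolites (adenosine nucleotides, CoA and acyl-CoAs) over a concentration range. IC50 is derived from the inhibition curves. Mode of inhibition is assessed against NAD and lactate.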

[6] = target: PGAM1 (Homo sapiens, UniProt P18669); experiment: MIDAS protein-metabolite interaction screen; format: binding; conditions: significant PMI Q < 0.01
Outline: as §1

[7] = target: T2, PGAM2 (Homo sapiens, UniProt P15259); experiment: MIDAS protein-metabolite interaction screen; format: binding; conditions: significant PMI Q < 0.01
T2 sequence (P15259 1-253): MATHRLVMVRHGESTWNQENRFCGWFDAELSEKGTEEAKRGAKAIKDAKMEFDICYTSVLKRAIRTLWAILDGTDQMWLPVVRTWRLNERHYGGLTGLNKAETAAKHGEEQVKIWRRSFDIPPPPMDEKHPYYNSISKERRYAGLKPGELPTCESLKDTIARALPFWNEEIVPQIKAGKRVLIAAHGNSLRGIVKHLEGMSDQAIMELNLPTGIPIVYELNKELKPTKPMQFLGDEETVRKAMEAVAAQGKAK
Outline: as §1

[8] = target: T3, Sestrin2 (Homo sapiens, UniProt P58004); experiment: MIDAS protein-metabolite interaction screen; format: binding; conditions: significant PMI Q < 0.01
T3 sequence (P58004 1-480): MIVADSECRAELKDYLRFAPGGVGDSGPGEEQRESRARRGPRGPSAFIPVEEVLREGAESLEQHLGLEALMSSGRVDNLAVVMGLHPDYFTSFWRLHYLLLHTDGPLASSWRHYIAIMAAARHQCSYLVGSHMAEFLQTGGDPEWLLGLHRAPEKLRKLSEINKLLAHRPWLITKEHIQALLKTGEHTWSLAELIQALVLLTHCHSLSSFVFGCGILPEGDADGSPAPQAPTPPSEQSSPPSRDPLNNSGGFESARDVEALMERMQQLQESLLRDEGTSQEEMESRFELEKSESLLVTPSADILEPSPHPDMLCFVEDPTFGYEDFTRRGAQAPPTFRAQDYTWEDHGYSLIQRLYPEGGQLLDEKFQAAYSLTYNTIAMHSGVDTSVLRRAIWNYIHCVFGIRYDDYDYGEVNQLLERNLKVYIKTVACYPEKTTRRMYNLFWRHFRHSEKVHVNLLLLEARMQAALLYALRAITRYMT
Outline: as §1

[9] = target: T4, CASTOR1 (Homo sapiens, UniProt Q8WTX7); experiment: MIDAS; format: binding; conditions: significant PMI Q < 0.01
T4 sequence (Q8WTX7 1-329): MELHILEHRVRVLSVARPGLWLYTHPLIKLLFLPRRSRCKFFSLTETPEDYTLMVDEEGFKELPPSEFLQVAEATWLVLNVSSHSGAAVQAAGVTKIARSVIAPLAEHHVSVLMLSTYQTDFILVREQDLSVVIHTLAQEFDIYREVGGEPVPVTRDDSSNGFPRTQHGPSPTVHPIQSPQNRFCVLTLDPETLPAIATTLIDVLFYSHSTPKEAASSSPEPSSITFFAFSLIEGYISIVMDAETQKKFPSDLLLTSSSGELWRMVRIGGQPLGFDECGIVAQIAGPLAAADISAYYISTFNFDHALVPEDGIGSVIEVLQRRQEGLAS
Outline: as §1

[10] = target: ENO1 (Homo sapiens, UniProt P06733); experiment: Differential scanning fluorimetry; format: binding; conditions: DSF, ENO1
[11] = target: ENO2 (Homo sapiens, UniProt P09104); experiment: Differential scanning fluorimetry; format: binding; conditions: DSF, ENO2
[12] = target: GAPDH (Homo sapiens, UniProt P04406); experiment: MIDAS protein-metabolite interaction screen; format: binding; conditions: significant PMI Q < 0.01
[13] = dimethylated fatty acid analogs

Sequence of GAPDH (P04406 whole entry): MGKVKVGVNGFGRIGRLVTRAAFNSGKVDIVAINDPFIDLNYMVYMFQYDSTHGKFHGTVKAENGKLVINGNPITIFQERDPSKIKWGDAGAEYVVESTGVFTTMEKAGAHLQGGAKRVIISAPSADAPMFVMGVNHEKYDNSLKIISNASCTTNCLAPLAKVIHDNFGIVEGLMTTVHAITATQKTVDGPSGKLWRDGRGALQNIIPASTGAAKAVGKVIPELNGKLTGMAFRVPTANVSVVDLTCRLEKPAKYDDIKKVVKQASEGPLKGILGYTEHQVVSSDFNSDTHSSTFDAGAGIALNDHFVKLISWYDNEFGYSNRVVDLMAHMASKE
Sequence of ENO1 (P06733 whole entry): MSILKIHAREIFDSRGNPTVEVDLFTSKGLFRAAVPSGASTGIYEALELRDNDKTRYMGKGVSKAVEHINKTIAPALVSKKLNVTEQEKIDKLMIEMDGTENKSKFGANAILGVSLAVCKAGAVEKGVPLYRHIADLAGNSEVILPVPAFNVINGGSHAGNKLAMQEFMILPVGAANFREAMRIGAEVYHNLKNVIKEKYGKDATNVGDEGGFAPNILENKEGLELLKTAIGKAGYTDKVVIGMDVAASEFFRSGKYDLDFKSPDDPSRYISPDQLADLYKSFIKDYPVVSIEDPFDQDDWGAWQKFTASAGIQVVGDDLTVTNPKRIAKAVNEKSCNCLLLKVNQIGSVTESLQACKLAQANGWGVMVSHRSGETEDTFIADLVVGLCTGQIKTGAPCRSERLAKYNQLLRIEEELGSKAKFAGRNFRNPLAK
Sequence of PGAM1 (P18669 whole entry): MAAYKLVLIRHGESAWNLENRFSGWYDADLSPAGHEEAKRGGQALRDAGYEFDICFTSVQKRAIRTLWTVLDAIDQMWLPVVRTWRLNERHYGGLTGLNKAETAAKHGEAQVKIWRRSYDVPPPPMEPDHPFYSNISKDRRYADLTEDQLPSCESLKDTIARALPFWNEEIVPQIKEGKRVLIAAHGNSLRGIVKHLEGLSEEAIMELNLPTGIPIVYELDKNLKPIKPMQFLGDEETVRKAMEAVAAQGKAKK
Sequence of ENO2 (P09104 whole entry): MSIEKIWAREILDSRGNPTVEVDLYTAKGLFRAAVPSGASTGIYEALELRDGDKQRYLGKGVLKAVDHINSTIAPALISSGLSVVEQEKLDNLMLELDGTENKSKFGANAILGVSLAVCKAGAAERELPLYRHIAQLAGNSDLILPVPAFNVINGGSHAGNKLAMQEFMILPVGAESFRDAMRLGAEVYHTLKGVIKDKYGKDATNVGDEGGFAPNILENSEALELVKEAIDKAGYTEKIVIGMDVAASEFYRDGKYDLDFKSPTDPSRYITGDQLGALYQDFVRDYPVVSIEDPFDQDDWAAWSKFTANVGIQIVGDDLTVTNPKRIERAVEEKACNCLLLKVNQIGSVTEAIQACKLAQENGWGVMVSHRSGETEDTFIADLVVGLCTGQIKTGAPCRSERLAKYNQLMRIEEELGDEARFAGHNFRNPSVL
Sequence of LDHB (P07195 whole entry): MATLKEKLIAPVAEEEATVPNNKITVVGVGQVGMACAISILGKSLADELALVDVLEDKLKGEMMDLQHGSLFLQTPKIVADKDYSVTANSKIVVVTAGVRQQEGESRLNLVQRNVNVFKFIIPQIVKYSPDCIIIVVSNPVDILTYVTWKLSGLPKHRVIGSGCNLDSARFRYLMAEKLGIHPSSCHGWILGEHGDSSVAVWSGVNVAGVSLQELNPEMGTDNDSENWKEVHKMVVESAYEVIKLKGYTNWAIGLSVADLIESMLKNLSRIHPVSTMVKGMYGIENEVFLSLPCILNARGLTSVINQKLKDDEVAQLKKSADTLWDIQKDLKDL

Compound: CCC/C=C/C/C=C/C=C/C=N/NN=O [triacsin C, reference compound]
effect on palmitate-mediated inhibition of pyruvate labeling ([1]; 13C-lactate tracing in presence of palmitate): prevented | effect on palmitate-mediated inhibition of lactate labeling ([2]; 13C-glucose tracing in presence of palmitate): prevented

Compound: NC(=O)c1ccc[n+]([C@@H]2O[C@H](COP(=O)([O-])O)[C@@H](O)[C@H]2O)c1 [nicotinamide mononucleotide]
MIDAS protein-metabolite interaction [3]: interactions | MIDAS protein-metabolite interaction [4]: interactions

Compound: C=C(OP(=O)(O)O)C(=O)O [PEP, phosphoenolpyruvate]
MIDAS protein-metabolite interaction [6]: interacted | MIDAS protein-metabolite interaction [7]: interacted

Compound: N=C(N)NCCC[C@H](N)C(=O)O [arginine]
MIDAS protein-metabolite interaction [9]: most enriched interactors

Compound: O=C(O)[C@@H](CO)OP(=O)(O)O [2PG, 2-phosphoglycerate]
Kd ([10]; read-out: apparent dissociation constant (Kd app)): 298 µM | Kd ([11]; read-out: apparent dissociation constant (KD app)): 289 µM

Compound: CC(C)C[C@H](N)C(=O)O [leucine]
MIDAS protein-metabolite interaction [8]: most enriched interactors

Compound: CCCCCCCCCCCCCCC(C)(C)C(=O)SCCNC(=O)CCNC(=O)C(O)C(C)(C)COP(=O)(O)OP(=O)(O)OCC1OC(n2cnc3c(N)ncnc32)C(O)C1OP(=O)(O)O (centres unmarked) [DiMePal-CoA, reference compound]
inhibition of LDHA enzyme activity [5]: inhibited

Compound: CCCCCCCCCCCCCCCC(=O)O [Palmitate, palmitate]
pyruvate labeling from 13C-lactate ([1]; Ldha−/− H9c2 cells): unaffected | pyruvate labeling from 13C-lactate ([1]; Ldha−/−Ldhb−/− H9c2 cells): unaffected | generation of m+3 pyruvate from 13C-lactate ([1]; Ldhb−/− H9c2 cells): blunted | generation of m+3 pyruvate from 13C-lactate ([1]; WT H9c2 cells): blunted | labeling of lactate from 13C-glucose ([2]; Ldhb−/− H9c2 cells): decreased | labeling of lactate from 13C-glucose ([2]; WT H9c2 cells): decreased

Compound: N[C@@H](Cc1ccc(OP(=O)(O)O)cc1)C(=O)O [phosphotyrosine]
thermal stabilization of protein upon ligand binding [10]: not | thermal stabilization of protein upon ligand binding [11]: not

Compound: NC(=O)C1=CN([C@@H]2O[C@H](COP(=O)(O)OP(=O)(O)OC[C@H]3O[C@@H](n4cnc5c(N)ncnc54)[C@H](O)[C@@H]3O)[C@@H](O)[C@H]2O)C=CC1 [NADH]
MIDAS protein-metabolite interaction [3]: interactions | MIDAS protein-metabolite interaction [4]: interactions

Compound: CC[C@H](C)[C@H](N)C(=O)O [isoleucine]
MIDAS protein-metabolite interaction [8]: most enriched interactors

Compound: CC(C)(COP(=O)(O)OP(=O)(O)OC[C@H]1O[C@@H](n2cnc3c(N)ncnc32)[C@H](O)[C@@H]1OP(=O)(O)O)[C@@H](O)C(=O)NCCC(=O)NCCS [CoA, coenzyme A]
inhibition of LDHA enzyme activity [5]: Neither

Compound: CCCCCCCC/C=C\CCCCCCCC(=O)SCCNC(=O)CCNC(=O)[C@H](O)C(C)(C)COP(=O)(O)OP(=O)(O)OC[C@H]1O[C@@H](n2cnc3c(N)ncnc32)[C@H](O)[C@@H]1OP(=O)(O)O [C18:1-CoA, oleoyl-CoA]
IC50 [5]: ~1 µM

Compound: N[C@@H](CO)C(=O)O [serine]
thermal stabilization of protein upon ligand binding [10]: not | thermal stabilization of protein upon ligand binding [11]: not

Compound: CCCCCCCCCCCCCCCCC(C)(C)C(=O)O [DiMeSte, 2,2-dimethyl-stearate, reference compound]
13C-lactate tracing [1, 13]: inhibited | 13C-glucose tracing [2, 13]: inhibited

Compound: CCCCCC(=O)OCC(COP(=O)(O)OC1C(O)C(OP(=O)(O)O)C(OP(=O)(O)O)C(OP(=O)(O)O)C1O)OC(=O)CCCCC (centres unmarked) [PIP3, phosphatidylinositol-3,4,5-trisphosphate C-6]
MIDAS protein-metabolite interaction [7]: interacted

Compound: Nc1ncnc2c1ncn2[C@@H]1O[C@@H]2COP(=O)(O)O[C@H]2[C@H]1O [cAMP, cyclic adenosine monophosphate]
MIDAS protein-metabolite interaction [12]: interacted

Compound: NCCCN [1,3-diaminopropane]
MIDAS protein-metabolite interaction [8]: bind | MIDAS protein-metabolite interaction [9]: bind

Compound: CN(CC(=O)O)C(=N)NP(=O)(O)O [creatine-phosphate]
MIDAS protein-metabolite interaction [12]: interacted

Continued, values first:

IC50 [5]: ~1 µM
Compound: CCCCCCCCCCCCCCCCCCCC(=O)SCCNC(=O)CCNC(=O)[C@H](O)C(C)(C)COP(=O)(O)OP(=O)(O)OC[C@H]1O[C@@H](n2cnc3c(N)ncnc32)[C@H](O)[C@@H]1OP(=O)(O)O [C20:0-CoA, arachidoyl-CoA]

MIDAS protein-metabolite interaction [8]: bind | MIDAS protein-metabolite interaction [9]: bind
Compound: NCCCCCN [cadaverine]

MIDAS protein-metabolite interaction [8]: most enriched interactors
Compound: CSCC[C@H](N)C(=O)O [methionine]

MIDAS protein-metabolite interaction [7]: interacted
Compound: CCCCCC(=O)OCC(COP(=O)(O)OC1C(O)C(O)C(OP(=O)(O)O)C(OP(=O)(O)O)C1O)OC(=O)CCCCC (centres unmarked) [PIP2, phosphatidylinositol-4,5-bisphosphate C-6]

MIDAS protein-metabolite interaction [12]: interacted
Compound: CC(C)(CO[P@@](=O)(O)O[P@@](=O)(O)OC[C@H]1O[C@@H](n2cnc3c(N)ncnc32)[C@H](O)[C@@H]1OP(=O)(O)O)[C@@H](O)C(=O)NCCC(=O)NCCSC(=O)CC(=O)O [malonyl-coenzyme A]

MIDAS protein-metabolite interaction [6]: interacted | MIDAS protein-metabolite interaction [12]: interacted
Compound: O=P(O)(O)O[C@@H]1[C@H](O)[C@H](O)[C@@H](OP(=O)(O)O)[C@H](OP(=O)(O)O)[C@H]1O [inositol-1,4,5-trisphosphate]

MIDAS protein-metabolite interaction [3]: interactions | MIDAS protein-metabolite interaction [4]: interactions | MIDAS protein-metabolite interaction [12]: interacted
Compound: NC(=O)c1ccc[n+]([C@@H]2O[C@H](COP(=O)([O-])OP(=O)(O)OC[C@H]3O[C@@H](n4cnc5c(N)ncnc54)[C@H](O)[C@@H]3O)[C@@H](O)[C@H]2O)c1 [NAD, nicotinamide adenine dinucleotide]

MIDAS protein-metabolite interaction [3]: interactions | MIDAS protein-metabolite interaction [4]: interactions
Compound: O=C(O)CC(=O)C(=O)O [oxaloacetate]

MIDAS protein-metabolite interaction [6]: interacted | MIDAS protein-metabolite interaction [7]: interacted
Compound: O=C(O)[C@H](O)COP(=O)(O)O [3PG, 3-phosphoglycerate]

MIDAS protein-metabolite interaction [12]: interacted
Compound: CC(O)(CC(=O)O)CC(=O)SCCNC(=O)CCNC(=O)[C@H](O)C(C)(C)COP(=O)(O)OP(=O)(O)OC[C@H]1O[C@@H](n2cnc3c(N)ncnc32)[C@H](O)[C@@H]1OP(=O)(O)O (some centres unmarked) [HMG-CoA, 3-hydroxy-3-methylglutaryl-CoA]

IC50 [5]: > 100 µM
Compound: CCCCCCCCCCCC(=O)SCCNC(=O)CCNC(=O)[C@H](O)C(C)(C)COP(=O)(O)OP(=O)(O)OC[C@H]1O[C@@H](n2cnc3c(N)ncnc32)[C@H](O)[C@@H]1OP(=O)(O)O [C12:0-CoA, lauroyl-CoA]

MIDAS protein-metabolite interaction [8]: bind | MIDAS protein-metabolite interaction [9]: bind
Compound: NCCCCN=C(N)N [agmatine]

MIDAS protein-metabolite interaction [3]: interactions | MIDAS protein-metabolite interaction [4]: interactions
Compound: Cc1cc2nc3c(=O)[nH]c(=O)nc-3n(C[C@H](O)[C@H](O)[C@H](O)COP(=O)(O)OP(=O)(O)OC[C@H]3O[C@@H](n4cnc5c(N)ncnc54)[C@H](O)[C@@H]3O)c2cc1C [flavin adenine dinucleotide]

MIDAS protein-metabolite interaction [6]: interacted | MIDAS protein-metabolite interaction [7]: interacted | MIDAS protein-metabolite interaction [12]: interacted
Compound: O=C(O)C(COP(=O)(O)O)OP(=O)(O)O (centres unmarked) [2,3-BPG, 2,3-bisphosphoglycerate]

thermal stabilization of protein upon ligand binding [10]: not | thermal stabilization of protein upon ligand binding [11]: not
Compound: phosphate
